Measured values: ChEMBL document CHEMBL1123648, “Synthesis, chemical reactivity, and antileukemic activity of 5-substituted 6,7-bis(hydroxymethyl)pyrrolo[1,2-c]thiazole biscarbamates and the corresponding sulfoxides and sulfones” (1987)

Columns and labels:
[1] = tested on: P388; test: Log cell population relative to cell population at the beginning of treatment compared to control group C at a dose of 25 mg/kg; format: functional, Mus musculus
[2] = Antileukemic activity against Murine P388 lymphocytic leukemia, body weight difference of the test animals compared to control group C animals at a dose of 100 mg/kg; format: functional, Mus musculus; set-up: unit not given here
Outline: (§1)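 CD2F1 mice implanted intraperitoneally with ascitic fluid carrying ca. 1×10^6 P388 cells, under the NCI protocol. Dosing was intraperitoneal, starting 24 h after inoculation, then every 24 h for five doses in total. The body weight difference of treated mice is taken against untreated controls. Toxicity day survivors are the mice alive at day five out of those tested.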

[3] = Percent increase in life span of test animals compared to untreated tumor-bearing control group C animals at a dose of 50 mg/kg; format: functional; settings: Mus musculus
[4] = Toxicity day survivors expressed as number of animals that survived to day five/ number of test animals under control group C at a dose of 100 mg/kg; 6 survived out of 6; format: functional, Mus musculus
[5] = Antileukemic activity against Murine P388 lymphocytic leukemia, body weight difference of the test animals compared to control group C animals at a dose of 200 mg/kg; format: functional, Mus musculus; outline: as §1
[6] = Percent increase in life span of test animals compared to untreated tumor-bearing control group C animals at a dose of 25 mg/kg; format: functional; settings: Mus musculus
[7] = Antileukemic activity against Murine P388 lymphocytic leukemia and toxicity day survivors expressed as number of animals that survived to day five/ number of test animals under control group C at a dose of 50 mg/kg; 6 survived out of 6; format: functional, Mus musculus
[8] = Toxicity day survivors expressed as number of animals that survived to day five/ number of test animals under control group C at a dose of 200 mg/kg; 6 survived out of 6; format: functional, Mus musculus
[9] = tested on: P388; test: Log cell population relative to cell population at the beginning of treatment compared to control group C at a dose of 100 mg/kg; format: functional, Mus musculus
[10] = Antileukemic activity against Murine P388 lymphocytic leukemia, body weight difference of the test animals compared to control group C animals at a dose of 50 mg/kg; format: functional, Mus musculus; set-up: unit not given here; outline: as §1
[11] = Antileukemic activity against Murine P388 lymphocytic leukemia, body weight difference of the test animals compared to control group C animals at a dose of 25 mg/kg; format: functional, Mus musculus; outline: as §1
[12] = tested on: P388; test: Log cell population relative to cell population at the beginning of treatment compared to control group C at a dose of 50 mg/kg; format: functional, Mus musculus
[13] = Percent increase in life span of test animals compared to untreated tumor-bearing control group C animals at a dose of 100 mg/kg; format: functional; settings: Mus musculus
[14] = Toxicity day survivors expressed as number of animals that survived to day five/ number of test animals under control group C at a dose of 25 mg/kg; 6 survived out of 6; format: functional, Mus musculus
[15] = Antileukemic activity against Murine P388 lymphocytic leukemia, body weight difference of the test animals compared to control group A animals at a dose of 100 mg/kg; format: functional, Mus musculus; set-up: unit not given here; outline: as §1
[16] = Toxicity day survivors expressed as number of animals that survived to day five/ number of test animals under control group A at a dose of 200 mg/kg; 6 survived out of 6; format: functional, Mus musculus
[17] = Percent increase in life span of test animals compared to untreated tumor-bearing control group A animals at a dose of 50 mg/kg; format: functional; settings: Mus musculus
[18] = Toxicity day survivors expressed as number of animals that survived to day five/ number of test animals under control group A at a dose of 25 mg/kg; 6 survived out of 6; format: functional, Mus musculus
[19] = Percent increase in life span of test animals compared to untreated tumor-bearing control group A animals at a dose of 25 mg/kg; format: functional; settings: Mus musculus
[20] = Toxicity day survivors expressed as number of animals that survived to day five/ number of test animals under control group A at a dose of 400 mg/kg; 6 survived out of 6; format: functional, Mus musculus
[21] = Antileukemic activity against Murine P388 lymphocytic leukemia, body weight difference of the test animals compared to control group A animals at a dose of 400 mg/kg; format: functional, Mus musculus; outline: as §1
[22] = Toxicity day survivors expressed as number of animals that survived to day five/ number of test animals under control group A at a dose of 100 mg/kg; 6 survived out of 6; format: functional, Mus musculus
[23] = Percent increase in life span of test animals compared to untreated tumor-bearing control group A animals at a dose of 200 mg/kg; format: functional; settings: Mus musculus
[24] = Antileukemic activity against Murine P388 lymphocytic leukemia, body weight difference of the test animals compared to control group A animals at a dose of 25 mg/kg; format: functional, Mus musculus; set-up: unit not given here; outline: as §1
[25] = Antileukemic activity against Murine P388 lymphocytic leukemia, body weight difference of the test animals compared to control group A animals at a dose of 50 mg/kg; format: functional, Mus musculus; set-up: unit not given here; outline: as §1
[26] = Percent increase in life span of test animals compared to untreated tumor-bearing control group A animals at a dose of 400 mg/kg; format: functional; settings: Mus musculus
[27] = Toxicity day survivors expressed as number of animals that survived to day five/ number of test animals under control group A at a dose of 50 mg/kg; 6 survived out of 6; format: functional, Mus musculus
[28] = Antileukemic activity against Murine P388 lymphocytic leukemia, body weight difference of the test animals compared to control group A animals at a dose of 200 mg/kg; format: functional, Mus musculus; outline: as §1
[29] = Percent increase in life span of test animals compared to untreated tumor-bearing control group A animals at a dose of 100 mg/kg; format: functional; settings: Mus musculus
[30] = tested on: P388; test: Log cell population relative to cell population at the beginning of treatment compared to control group A at a dose of 12.5 mg/kg; format: functional, Mus musculus
[31] = Percent increase in life span of test animals compared to untreated tumor-bearing control group A animals at a dose of 12.5 mg/kg; format: functional; settings: Mus musculus
[32] = Antileukemic activity against Murine P388 lymphocytic leukemia, body weight difference of the test animals compared to control group A animals at a dose of 12.5 mg/kg; format: functional, Mus musculus; outline: as §1
[33] = Toxicity day survivors expressed as number of animals that survived to day five/ number of test animals under control group A at a dose of 100 mg/kg; 3 survived out of 6; format: functional, Mus musculus
[34] = Antileukemic activity against Murine P388 lymphocytic leukemia, body weight difference of the test animals compared to control group A animals at a dose of 6.25 mg/kg; format: functional, Mus musculus; outline: as §1
[35] = Toxicity day survivors expressed as number of animals that survived to day five/ number of test animals under control group A at a dose of 12.5 mg/kg; 6 survived out of 6; format: functional, Mus musculus
[36] = tested on: P388; test: Log cell population relative to cell population at the beginning of treatment compared to control group A at a dose of 25 mg/kg; format: functional, Mus musculus
[37] = Toxicity day survivors expressed as number of animals that survived to day five/ number of test animals under control group A at a dose of 6.25 mg/kg; format: functional, Mus musculus
[38] = tested on: P388; test: Log cell population relative to cell population at the beginning of treatment compared to control group A at a dose of 6.25 mg/kg; format: functional, Mus musculus
[39] = Toxicity day survivors expressed as number of animals that survived to day five/ number of test animals under control group A at a dose of 50 mg/kg; 5 survived out of 6; format: functional, Mus musculus
[40] = Percent increase in life span of test animals compared to untreated tumor-bearing control group A animals at a dose of 6.25 mg/kg; format: functional; settings: Mus musculus
[41] = tested on: P388; test: Log cell population relative to cell population at the beginning of treatment compared to control group A at a dose of 50 mg/kg; format: functional, Mus musculus
[42] = tested on: P388; test: Log cell population relative to cell population at the beginning of treatment compared to control group A at a dose of 100 mg/kg; format: functional, Mus musculus
[43] = Toxicity day survivors expressed as number of animals that survived to day five/ number of test animals under control group A at a dose of 400 mg/kg; 3 survived out of 6; format: functional, Mus musculus
[44] = tested on: P388; test: Log cell population relative to cell population at the beginning of treatment compared to control group A at a dose of 200 mg/kg; format: functional, Mus musculus

SMILES: CNC(=O)OCc1c(COC(=O)NC)c2n(c1C)CS(=O)(=O)C2
- KE [1]: -0.05
- BWD [2]: -2.5
- ILS at 50 mg/kg [3]: 40%
- TDS [4]: 6
- BWD [5]: -2.1
- ILS at 25 mg/kg [6]: 22%
- TDS [7]: 6
- TDS [8]: 6
- KE [9]: 0.33
- BWD [10]: 0.6
- BWD [11]: 0.3
- KE [12]: 0.03
- ILS at 100 mg/kg [13]: 104%
- TDS [14]: 6

SMILES: CC(C)NC(=O)OCc1c(COC(=O)NC(C)C)c(-c2ccc(Cl)c(Cl)c2)n2c1CSC2
- BWD [15]: -0.9
- TDS [16]: 6
- ILS at 50 mg/kg [17]: -12%
- TDS [18]: 6
- ILS at 25 mg/kg [19]: -9%
- TDS [20]: 6
- BWD [21]: -1.3
- TDS [22]: 6
- ILS at 200 mg/kg [23]: -12%
- BWD [24]: -1.3
- BWD [25]: -1.3
- ILS at 400 mg/kg [26]: -11%
- TDS [27]: 6
- BWD [28]: -1.7
- ILS at 100 mg/kg [29]: -13%

SMILES: Cc1c(COC(=O)NC(C)C)c(COC(=O)NC(C)C)c2n1CSC2
- BWD [15]: -4.9
- TDS [16]: 0
- KE [30]: 0.4
- TDS [18]: 6
- ILS at 12.5 mg/kg [31]: 42%
- ILS at 25 mg/kg [19]: 73%
- BWD [32]: -1.9
- TDS [33]: 3
- BWD [34]: -1.3
- TDS [35]: 6
- BWD [24]: 1.9
- BWD [25]: -3.5
- KE [36]: 2.61
- TDS [37]: 6
- KE [38]: 1.27
- TDS [39]: 5
- ILS at 6.25 mg/kg [40]: 54%

SMILES: Cc1c(COC(=O)NC(C)C)c(COC(=O)NC(C)C)c2n1C[S+]([O-])C2 (stereo not given)
- BWD [15]: -0.1
- TDS [16]: 6
- ILS at 50 mg/kg [17]: 26%
- KE [41]: -0.69
- BWD [21]: -4.5
- KE [42]: -0.08
- TDS [43]: 3
- TDS [22]: 6
- ILS at 200 mg/kg [23]: 76%
- BWD [25]: -0.6
- KE [44]: 3.94
- TDS [27]: 6
- BWD [28]: -2.6
- ILS at 100 mg/kg [29]: 32%
